The first assay concerns the target T1, DNA topoisomerase 1 (Homo sapiens) (UniProt P11387).
T1 sequence (whole entry): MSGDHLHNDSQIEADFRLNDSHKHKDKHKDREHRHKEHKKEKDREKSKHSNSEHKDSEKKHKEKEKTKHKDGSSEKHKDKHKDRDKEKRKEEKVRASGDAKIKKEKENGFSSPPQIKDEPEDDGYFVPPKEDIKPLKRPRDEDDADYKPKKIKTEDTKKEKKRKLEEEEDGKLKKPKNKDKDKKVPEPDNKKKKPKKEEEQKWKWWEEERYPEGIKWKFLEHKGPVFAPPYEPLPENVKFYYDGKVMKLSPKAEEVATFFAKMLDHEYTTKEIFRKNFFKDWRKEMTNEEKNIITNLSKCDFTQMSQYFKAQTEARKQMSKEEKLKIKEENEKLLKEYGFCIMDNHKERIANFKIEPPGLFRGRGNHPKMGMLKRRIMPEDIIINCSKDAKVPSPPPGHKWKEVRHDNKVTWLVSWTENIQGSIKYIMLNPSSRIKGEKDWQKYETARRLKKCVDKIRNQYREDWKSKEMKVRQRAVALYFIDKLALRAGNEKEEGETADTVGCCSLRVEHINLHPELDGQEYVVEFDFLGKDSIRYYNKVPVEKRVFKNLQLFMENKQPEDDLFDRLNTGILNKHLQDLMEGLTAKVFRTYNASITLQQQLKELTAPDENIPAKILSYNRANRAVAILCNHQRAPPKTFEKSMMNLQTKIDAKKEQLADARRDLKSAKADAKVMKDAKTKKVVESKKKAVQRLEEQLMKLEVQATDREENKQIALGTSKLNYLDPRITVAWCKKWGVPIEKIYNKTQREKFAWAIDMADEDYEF
Description: Inhibition of human recombinant TOP1-mediated relaxation of supercoiled Escherichia coli pBR322 DNA at 100 uM after 30 mins by transillumination.
Conditions: not given
The method in brief: (§1)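 Relaxation assay: 100 ng supercoiled pBR322 with 0.4 units recombinant human topo I, ± compound (DMSO stocks 20 mM), 37 °C, 30 min. Buffer was 10 mM Tris–HCl pH 7.9, 150 mM NaCl, 0.1% BSA, 1 mM spermidine, 5% glycerol. Stopped with sarcosyl/bromophenol blue/glycerol, then 1% agarose gel in TAE at 15 V for 7 h. Ethidium bromide stain, UV transillumination, bands quantitated by densitometry.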
As usually defined, the inhibition is the relative decrease from the control value, in per cent. `Oc1cccc(-c2cc(-c3ccccc3)nc(-c3cccs3)c2)c1`: the inhibition was 9.1%.

As for `Oc1cccc(-c2cc(-c3ccccc3)cc(-c3ccsc3)n2)c1`, the inhibition came to 75.8%.

On to `Oc1cccc(-c2cc(-c3ccccc3)cc(-c3cccc(O)c3)n2)c1`, for which the inhibition is 67.2%.

As to `Oc1cccc(-c2cc(-c3ccccc3)nc(-c3ccncc3)c2)c1`, the inhibition came to 60.8%.

For the compound `Oc1cccc(-c2cc(-c3ccccc3)nc(-c3ccsc3)c2)c1`, the inhibition worked out at 6.9%.

In the case of `Oc1cccc(-c2cc(-c3ccccc3)cc(-c3ccco3)n2)c1`, the inhibition came out at 10.2%.

With `Oc1cccc(-c2cc(-c3ccccc3)nc(-c3ccco3)c2)c1`, the inhibition is 48.8%.

For a further assay, the system named is HCT-15. Description: Cytotoxicity against human HCT15 cells after 2 days by automatic ELISA reader system. The assay is classed as functional, cell-based. The settings on record: HCT-15, 48 h. The gist of the method:
(§2)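 Cells seeded at 2–4 × 10⁴ per well and grown overnight in medium with 10% FBS, 5% CO₂, 37 °C. Compound added on day 2; on day 4 CCK-8 solution added and incubated a further 4 h. Absorbance read at 450 nm and fitted to a four-parameter logistic equation for IC₅₀.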
Broadly, the IC50 is the concentration that gives 50% inhibition. A low value points to greater potency in that assay. `Oc1cccc(-c2cc(-c3ccccc3)nc(-c3cccs3)c2)c1` had an IC50 of 14.1 µM.

As to `Oc1cccc(-c2cc(-c3ccccc3)cc(-c3ccsc3)n2)c1`, the IC50 is 7.66 µM.

`Oc1cccc(-c2cc(-c3ccccc3)cc(-c3cccc(O)c3)n2)c1` came in with an IC50 of 18.4 µM. Compared with the last compound, the IC50 is about 2.4-fold higher.

Compound `Oc1cccc(-c2cc(-c3ccccc3)nc(-c3ccncc3)c2)c1` came in with an IC50 of 18.7 µM. This IC50 and that of the compound before are within 1.5-fold of each other.

`Oc1cccc(-c2cc(-c3ccccc3)nc(-c3ccsc3)c2)c1`: the IC50 was found to be 24.6 µM.

Compound `Oc1cccc(-c2cc(-c3ccccc3)cc(-c3ccco3)n2)c1` had an IC50 of 13.5 µM.

As for `Oc1cccc(-c2cc(-c3ccccc3)nc(-c3ccco3)c2)c1`, the IC50 stood at 13.9 µM.

Another assay relates to DU-145. Description: Cytotoxicity against human DU145 cells after 2 days by automatic ELISA reader system. It counts as functional, cell-based. The note with it: DU-145, 48 h. The gist of the method:
as §2
Regarding `Oc1cccc(-c2cc(-c3ccccc3)nc(-c3cccs3)c2)c1`, the IC50 came to 19.7 µM.

In turn, `Oc1cccc(-c2cc(-c3ccccc3)cc(-c3ccsc3)n2)c1` had an IC50 of 11.7 µM.

`Oc1cccc(-c2cc(-c3ccccc3)cc(-c3cccc(O)c3)n2)c1` had an IC50 of 24.9 µM.

Regarding `Oc1cccc(-c2cc(-c3ccccc3)nc(-c3ccncc3)c2)c1`, the IC50 came to 18.1 µM.

Regarding `Oc1cccc(-c2cc(-c3ccccc3)nc(-c3ccsc3)c2)c1`, 11.7 µM corresponded to half-maximal inhibition (IC50).

For `Oc1cccc(-c2cc(-c3ccccc3)cc(-c3ccco3)n2)c1`, the IC50 came to 14.4 µM.

As for `Oc1cccc(-c2cc(-c3ccccc3)nc(-c3ccco3)c2)c1`, the IC50 worked out at 34.9 µM. Compared with the last compound, the IC50 is about 2.4-fold higher.

The target of a further assay is DNA topoisomerase 2-alpha (Homo sapiens) (UniProt P11388). Description: Inhibition of human recombinant TOP2A-mediated relaxation of supercoiled Escherichia coli pBR322 DNA at 100 uM after 30 mins by transillumination.
Sequence of DNA topoisomerase 2-alpha (Homo sapiens) (P11388 whole entry): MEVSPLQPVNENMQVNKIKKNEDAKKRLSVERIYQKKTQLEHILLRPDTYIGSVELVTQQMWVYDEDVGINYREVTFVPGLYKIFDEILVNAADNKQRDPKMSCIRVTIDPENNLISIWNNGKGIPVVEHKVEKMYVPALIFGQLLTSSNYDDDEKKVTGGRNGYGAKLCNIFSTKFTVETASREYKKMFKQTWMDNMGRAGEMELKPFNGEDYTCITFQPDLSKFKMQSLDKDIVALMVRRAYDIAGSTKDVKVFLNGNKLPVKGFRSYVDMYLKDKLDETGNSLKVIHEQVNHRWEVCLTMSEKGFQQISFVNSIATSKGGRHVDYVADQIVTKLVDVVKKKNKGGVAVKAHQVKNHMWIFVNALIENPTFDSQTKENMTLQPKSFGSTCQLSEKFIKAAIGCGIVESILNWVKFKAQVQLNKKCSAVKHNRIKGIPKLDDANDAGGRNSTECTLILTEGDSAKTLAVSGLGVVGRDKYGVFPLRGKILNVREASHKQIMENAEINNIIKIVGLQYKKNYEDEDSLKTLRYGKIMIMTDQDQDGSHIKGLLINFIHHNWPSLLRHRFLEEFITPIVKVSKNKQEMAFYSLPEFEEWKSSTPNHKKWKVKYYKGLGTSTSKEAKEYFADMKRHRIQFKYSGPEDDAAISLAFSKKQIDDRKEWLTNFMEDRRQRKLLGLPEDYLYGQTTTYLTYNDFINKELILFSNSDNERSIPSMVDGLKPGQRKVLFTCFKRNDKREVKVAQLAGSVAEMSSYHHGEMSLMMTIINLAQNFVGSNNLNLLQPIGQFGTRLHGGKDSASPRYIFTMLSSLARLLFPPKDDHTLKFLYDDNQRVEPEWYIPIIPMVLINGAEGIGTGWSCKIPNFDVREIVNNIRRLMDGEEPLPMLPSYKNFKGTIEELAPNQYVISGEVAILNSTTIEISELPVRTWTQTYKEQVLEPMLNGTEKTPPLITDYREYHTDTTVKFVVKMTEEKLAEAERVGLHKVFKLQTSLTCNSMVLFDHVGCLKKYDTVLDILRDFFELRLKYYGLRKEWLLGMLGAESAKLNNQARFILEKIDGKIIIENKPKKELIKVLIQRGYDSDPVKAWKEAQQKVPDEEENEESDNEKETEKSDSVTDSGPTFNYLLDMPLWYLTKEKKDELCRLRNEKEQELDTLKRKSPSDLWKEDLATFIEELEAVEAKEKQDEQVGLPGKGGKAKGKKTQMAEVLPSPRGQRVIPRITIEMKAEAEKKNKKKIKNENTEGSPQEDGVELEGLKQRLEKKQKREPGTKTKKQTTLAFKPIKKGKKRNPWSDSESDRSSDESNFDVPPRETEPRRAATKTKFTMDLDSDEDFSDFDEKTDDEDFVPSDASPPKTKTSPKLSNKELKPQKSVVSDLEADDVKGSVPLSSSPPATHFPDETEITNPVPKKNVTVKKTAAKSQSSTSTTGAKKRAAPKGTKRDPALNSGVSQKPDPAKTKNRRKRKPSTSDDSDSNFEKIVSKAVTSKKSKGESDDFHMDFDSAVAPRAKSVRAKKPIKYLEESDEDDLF
Conditions: not given
The gist of the method: (§3)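 200 ng supercoiled pBR322 with topo II, ± compound, 30 °C for 30 min. Buffer was 10 mM Tris–HCl pH 7.9, 50 mM NaCl, 5 mM MgCl₂, 1 mM EDTA, 1 mM ATP, BSA. Stopped with 7 mM EDTA, then 1% agarose gel in TAE at 25 V for 4 h. Ethidium bromide stain, UV transillumination, supercoiled DNA quantitated.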
As for `Oc1cccc(-c2cc(-c3ccccc3)nc(-c3cccs3)c2)c1`, the inhibition is 57.5%.

For `Oc1cccc(-c2cc(-c3ccccc3)cc(-c3ccsc3)n2)c1`, the inhibition came out at 51.8%.

Regarding `Oc1cccc(-c2cc(-c3ccccc3)cc(-c3cccc(O)c3)n2)c1`, the inhibition was determined as 86.5%.

Turning to `Oc1cccc(-c2cc(-c3ccccc3)nc(-c3ccncc3)c2)c1`, the inhibition came to 42.8%.

In the case of `Oc1cccc(-c2cc(-c3ccccc3)nc(-c3ccsc3)c2)c1`, the inhibition came to 52.6%.

Turning to `Oc1cccc(-c2cc(-c3ccccc3)cc(-c3ccco3)n2)c1`, the inhibition came to 51.6%.

Regarding `Oc1cccc(-c2cc(-c3ccccc3)nc(-c3ccco3)c2)c1`, the inhibition is 47.5%.

Another assay deals with MDA-MB-231. Put plainly: Cytotoxicity against human MDA-MB-231 cells after 2 days by automatic ELISA reader system. It counts as functional, cell-based. The settings on record: MDA-MB-231, 48 h. The method in brief:
as §2
Turning to `Oc1cccc(-c2cc(-c3ccccc3)nc(-c3cccs3)c2)c1`, the IC50 was 17.7 µM.

`Oc1cccc(-c2cc(-c3ccccc3)cc(-c3ccsc3)n2)c1`: the IC50 turned out to be 12.1 µM.

`Oc1cccc(-c2cc(-c3ccccc3)cc(-c3cccc(O)c3)n2)c1` gave an IC50 of 12.8 µM. This IC50 and that of the compound before are within 1.5-fold of each other.

Compound `Oc1cccc(-c2cc(-c3ccccc3)nc(-c3ccncc3)c2)c1` came in with an IC50 of 12.2 µM.

With `Oc1cccc(-c2cc(-c3ccccc3)nc(-c3ccsc3)c2)c1`, half-maximal inhibition (IC50) was put at 19 µM.

Regarding `Oc1cccc(-c2cc(-c3ccccc3)cc(-c3ccco3)n2)c1`, the IC50 amounted to 13.7 µM.

With `Oc1cccc(-c2cc(-c3ccccc3)nc(-c3ccco3)c2)c1`, the IC50 is 20.8 µM.

For a further assay, the target named is T1, DNA topoisomerase 1 (Homo sapiens). Description: Inhibition of human recombinant TOP1-mediated relaxation of supercoiled Escherichia coli pBR322 DNA at 20 uM after 30 mins by transillumination.
Conditions: not given
The method in brief: as §1
As to `Oc1cccc(-c2cc(-c3ccccc3)nc(-c3cccs3)c2)c1`, the inhibition was found to be 2%.

Regarding `Oc1cccc(-c2cc(-c3ccccc3)cc(-c3ccsc3)n2)c1`, the inhibition was determined as 6.8%.

With `Oc1cccc(-c2cc(-c3ccccc3)cc(-c3cccc(O)c3)n2)c1`, the inhibition came to 10.5%.

Take `Oc1cccc(-c2cc(-c3ccccc3)nc(-c3ccncc3)c2)c1`: the inhibition stood at 0.9%.

Turning to `Oc1cccc(-c2cc(-c3ccccc3)nc(-c3ccsc3)c2)c1`, the inhibition turned out to be 3.2%.

For the compound `Oc1cccc(-c2cc(-c3ccccc3)cc(-c3ccco3)n2)c1`, the inhibition turned out to be 0%.

Turning to `Oc1cccc(-c2cc(-c3ccccc3)nc(-c3ccco3)c2)c1`, the inhibition worked out at 3.5%.

For a further assay, the system named is HeLa. Put plainly: Cytotoxicity against human HeLa cells after 2 days by automatic ELISA reader system. The assay is classed as functional, cell-based. The settings on record: 48 h. The gist of the method:
as §2
`Oc1cccc(-c2cc(-c3ccccc3)nc(-c3cccs3)c2)c1` returned an IC50 of 15.3 µM.

`Oc1cccc(-c2cc(-c3ccccc3)cc(-c3ccsc3)n2)c1`: the IC50 is 13.8 µM.

Compound `Oc1cccc(-c2cc(-c3ccccc3)cc(-c3cccc(O)c3)n2)c1` had a half-maximal inhibitory concentration (IC50) of 13 µM. This IC50 and that of the compound before are within 1.5-fold of each other.

`Oc1cccc(-c2cc(-c3ccccc3)nc(-c3ccncc3)c2)c1` came in with an IC50 of 15 µM.

Compound `Oc1cccc(-c2cc(-c3ccccc3)nc(-c3ccsc3)c2)c1` gave an IC50 of 14.9 µM.

Turning to `Oc1cccc(-c2cc(-c3ccccc3)cc(-c3ccco3)n2)c1`, the IC50 came to 9.43 µM.

`Oc1cccc(-c2cc(-c3ccccc3)nc(-c3ccco3)c2)c1` registered an IC50 of 10.9 µM. The IC50 values of the last two compounds are within 1.5-fold of each other.

A further assay deals with HL-60. Put plainly: Cytotoxicity against human HL60 cells after 2 days by automatic ELISA reader system. The settings on record: HL-60, 48 h. The assay is classed as functional, cell-based. The gist of the method: as §2
In turn, `Oc1cccc(-c2cc(-c3ccccc3)nc(-c3cccs3)c2)c1` gave an IC50 of 18.9 µM.

Turning to `Oc1cccc(-c2cc(-c3ccccc3)cc(-c3ccsc3)n2)c1`, the midpoint of inhibition, the IC50, lay at 10.3 µM.

As for `Oc1cccc(-c2cc(-c3ccccc3)cc(-c3cccc(O)c3)n2)c1`, the IC50 was found to be 16.4 µM. This IC50 is about 1.6-fold higher than that of the compound before.

The compound `Oc1cccc(-c2cc(-c3ccccc3)nc(-c3ccncc3)c2)c1` showed an IC50 of 12.7 µM.

As for `Oc1cccc(-c2cc(-c3ccccc3)nc(-c3ccsc3)c2)c1`, the IC50 is 12 µM.

For `Oc1cccc(-c2cc(-c3ccccc3)cc(-c3ccco3)n2)c1`, half-maximal inhibition (IC50) required 9.91 µM.

`Oc1cccc(-c2cc(-c3ccccc3)nc(-c3ccco3)c2)c1` came in with an IC50 of 24 µM.

In another assay the target is DNA topoisomerase 2-alpha (Homo sapiens) (UniProt P11388). Description: Inhibition of human recombinant TOP2A-mediated relaxation of supercoiled Escherichia coli pBR322 DNA at 20 uM after 30 mins by transillumination.
Conditions: not given
The method in brief: as §3
On to `Oc1cccc(-c2cc(-c3ccccc3)nc(-c3cccs3)c2)c1`, for which the inhibition came out at 34.7%.

Turning to `Oc1cccc(-c2cc(-c3ccccc3)cc(-c3ccsc3)n2)c1`, the inhibition came out at 37.2%.

Regarding `Oc1cccc(-c2cc(-c3ccccc3)cc(-c3cccc(O)c3)n2)c1`, the inhibition came out at 49%.

As for `Oc1cccc(-c2cc(-c3ccccc3)nc(-c3ccncc3)c2)c1`, the inhibition was determined as 32.7%.

Turning to `Oc1cccc(-c2cc(-c3ccccc3)nc(-c3ccsc3)c2)c1`, the inhibition is 30.8%.

As for `Oc1cccc(-c2cc(-c3ccccc3)cc(-c3ccco3)n2)c1`, the inhibition worked out at 38.6%.

Consider `Oc1cccc(-c2cc(-c3ccccc3)nc(-c3ccco3)c2)c1`, for which the inhibition was 31.1%.

The values are drawn from ChEMBL document CHEMBL1157776, “Synthesis, topoisomerase I and II inhibitory activity, cytotoxicity, and structure-activity relationship study of hydroxylated 2,4-diphenyl-6-aryl pyridines” (Bioorg Med Chem, 2010).
